The values that follow come from ChEMBL document CHEMBL3108749, “Discovery of a non-estrogenic irreversible inhibitor of 17β-hydroxysteroid dehydrogenase type 1 from 3-substituted-16β-(m-carbamoylbenzyl)-estradiol derivatives” (J Med Chem, 2014).

Usually inhibition stands for the percentage by which the read-out fell short of the control.

Test [1] deals with T47D. Description: Cytotoxicity against human estrogen-starved estrogen-sensitive T47D cells assessed as cell growth at 0.1 uM after 7 days by MTS assay relative to control. To be noted: 168 h, read-out: Activity. Format: functional. The essentials: (§1)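 MCF-7 (DMEM-F12) or T-47D (RPMI) cells are kept in medium with insulin (50 ng/mL) and 5% dextran-coated charcoal-treated FBS, seeded at 3000 cells/well. After 48 h, medium is replaced with medium containing compound, renewed every two days, and cells grow seven days. Growth is read by CellTiter 96 aqueous (MTS) assay as % proliferation vs basal control (0%). Scored −/+/++/+++ bands.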

Test [2] has as its system T47D. The experiment in a line: Cytotoxicity against human estrogen-starved estrogen-sensitive T47D cells assessed as cell growth at 1 uM after 7 days by MTS assay relative to control. The test is classed as functional. To be noted: 168 h, read-out: Activity. The essentials:
as §1
(Formazan colour is commonly taken as a measure of viable cells.)

Test [3] concerns the target T1, 17-beta-hydroxysteroid dehydrogenase type 1 (Homo sapiens) (UniProt P14061).
T1 sequence (whole entry): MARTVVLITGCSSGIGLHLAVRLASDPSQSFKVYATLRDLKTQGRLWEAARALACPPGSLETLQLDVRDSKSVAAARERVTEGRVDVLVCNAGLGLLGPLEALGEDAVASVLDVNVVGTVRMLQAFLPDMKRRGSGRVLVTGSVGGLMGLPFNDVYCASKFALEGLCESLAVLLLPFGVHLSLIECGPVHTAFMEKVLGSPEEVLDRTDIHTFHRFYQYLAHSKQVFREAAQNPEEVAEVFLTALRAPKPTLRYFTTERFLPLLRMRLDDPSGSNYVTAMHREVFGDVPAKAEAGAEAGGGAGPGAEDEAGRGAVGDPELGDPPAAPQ
Description: Inhibition of 17-beta HSD1 in human T47D cells assessed as transformation of [14C]E1 to [14C]E2 at 0.1 uM after 24 hrs by thin layer chromatography. Format: cell-based. The essentials: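 T-47D cells (endogenous 17β-HSD1) are seeded at 3000 cells/well in RPMI with insulin (50 ng/mL) and 5% charcoal-stripped FBS. After 24 h, compound (from EtOH stock, 0.1 μM final) is added with [14C]-E1 (60 nM) for 24 h. Steroids are extracted into diethyl ether, separated by silica TLC (toluene/acetone 4:1) and quantified. Mean ± SD of ≥2 independent experiments in triplicate.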

In test [4] the test system is MCF7. The experiment in a line: Cytotoxicity against human estrogen-starved estrogen-sensitive MCF7 cells assessed as cell growth at 1 uM after 7 days by MTS assay relative to control. Format: functional. To be noted: MCF7, 168 h, read-out: Activity. The essentials: as §1
The subject of test [5] is MCF7. Description: Cytotoxicity against human estrogen-starved estrogen-sensitive MCF7 cells assessed as cell growth at 0.1 uM after 7 days by MTS assay relative to control. To be noted: MCF7, 168 h, read-out: Activity. The test is classed as functional. The essentials: as §1

Consider `C[C@]12CC[C@@H]3c4ccc(CCc5ccccc5)cc4CC[C@H]3[C@@H]1C[C@H](Cc1cccc(C(N)=O)c1)[C@@H]2O`, for which the percent proliferation above basal control at 0.1 µM in test [1] was 0%. The % proliferation above basal control (0% = control) at 1 µM in test [2] stood at 0%. In test [3], the inhibition worked out at 17%.
Regarding `CN(C)C(=O)c1ccc2c(c1)CC[C@@H]1[C@@H]2CC[C@]2(C)[C@@H](O)[C@@H](Cc3cccc(C(N)=O)c3)C[C@@H]12`, the percent proliferation above basal control at 1 µM in test [4] turned out to be 15%. Moreover, the percent proliferation above basal control at 0.1 µM in test [5] came out at 5%. For the same compound, the inhibition in test [3] was 1%.
For `C[C@]12CC[C@@H]3c4ccc(C(=O)O)cc4CC[C@H]3[C@@H]1C[C@H](Cc1cccc(C(N)=O)c1)[C@@H]2O`, the percent proliferation above basal control at 1 µM in test [4] was above 30%. In test [5], the percent proliferation above basal control at 0.1 µM amounted to 5%. For the same compound, the inhibition in test [3] is 3%.
For the compound `C[C@]12CC[C@@H]3c4ccc(CCI)cc4CC[C@H]3[C@@H]1C[C@H](Cc1cccc(C(N)=O)c1)[C@@H]2O`, the percent proliferation above basal control at 0.1 µM in test [1] amounted to 0%. Moreover, the % proliferation above basal control (0% = control) at 1 µM in test [2] stood at 0%. In addition, the inhibition in test [3] was 54%.
On to `C[C@]12CC[C@@H]3c4ccc(CN5CCCC5)cc4CC[C@H]3[C@@H]1C[C@H](Cc1cccc(C(N)=O)c1)[C@@H]2O`, for which the percent proliferation above basal control at 1 µM in test [4] turned out to be 5%. In test [5], the percent proliferation above basal control at 0.1 µM amounted to 0%. Moreover, the inhibition in test [3] turned out to be 10%.
As for `C[C@]12CC[C@@H]3c4ccc(N)cc4CC[C@H]3[C@@H]1C[C@H](Cc1cccc(C(N)=O)c1)[C@@H]2O`, in test [4], the percent proliferation above basal control at 1 µM worked out at 5%. The percent proliferation above basal control at 0.1 µM in test [5] stood at 0%. Also, the inhibition in test [3] stood at 31%.
Take `C[C@]12CC[C@@H]3c4ccc(C(N)=O)cc4CC[C@H]3[C@@H]1C[C@H](Cc1cccc(C(N)=O)c1)[C@@H]2O`: the percent proliferation above basal control at 1 µM in test [4] was determined as 15%. Moreover, the percent proliferation above basal control at 0.1 µM in test [5] was determined as 0%. In test [3], the inhibition came out at 2%.
For `CCCN(CC)Cc1ccc2c(c1)CC[C@@H]1[C@@H]2CC[C@]2(C)[C@@H](O)[C@@H](Cc3cccc(C(N)=O)c3)C[C@@H]12`, in that order: 0%, 0% and 14%.
Regarding `C[C@]12CC[C@@H]3c4ccc(F)cc4CC[C@H]3[C@@H]1C[C@H](Cc1cccc(C(N)=O)c1)[C@@H]2O`, the percent proliferation above basal control at 1 µM in test [4] came to 5%. For the same compound, the percent proliferation above basal control at 0.1 µM in test [5] came to 0%. The inhibition in test [3] was determined as 10%.
On to `C[C@]12CC[C@@H]3c4ccc(CCCl)cc4CC[C@H]3[C@@H]1C[C@H](Cc1cccc(C(N)=O)c1)[C@@H]2O`, for which the percent proliferation above basal control at 0.1 µM in test [1] was determined as 0%. The % proliferation above basal control (0% = control) at 1 µM in test [2] was 0%. Besides, in test [3], the inhibition was found to be 12%.
As to `C[C@]12CC[C@@H]3c4ccc(CC(=O)O)cc4CC[C@H]3[C@@H]1C[C@H](Cc1cccc(C(N)=O)c1)[C@@H]2O`, the percent proliferation above basal control at 1 µM in test [4] was determined as 5%. In test [5], the percent proliferation above basal control at 0.1 µM came out at 0%. In test [3], the inhibition amounted to 7%.
For `C[C@]12CC[C@@H]3c4ccc(CO)cc4CC[C@H]3[C@@H]1C[C@H](Cc1cccc(C(N)=O)c1)[C@@H]2O`, the percent proliferation above basal control at 1 µM in test [4] amounted to 5%. Besides, the percent proliferation above basal control at 0.1 µM in test [5] was found to be 0%.
For the compound `C[C@]12CC[C@@H]3c4ccc(C(=O)N5CCCC5)cc4CC[C@H]3[C@@H]1C[C@H](Cc1cccc(C(N)=O)c1)[C@@H]2O`, in test [4], the percent proliferation above basal control at 1 µM was determined as 0%. The percent proliferation above basal control at 0.1 µM in test [5] is 0%. Moreover, in test [3], the inhibition was determined as 3%.
For the compound `C[C@]12CC[C@@H]3c4ccc(CN)cc4CC[C@H]3[C@@H]1C[C@H](Cc1cccc(C(N)=O)c1)[C@@H]2O`, the percent proliferation above basal control at 1 µM in test [4] was above 30%. The percent proliferation above basal control at 0.1 µM in test [5] was above 30%. The inhibition in test [3] was 44%.
On to `C[C@]12CC[C@@H]3c4ccc(CCO)cc4CC[C@H]3[C@@H]1C[C@H](Cc1cccc(C(N)=O)c1)[C@@H]2O`, for which the percent proliferation above basal control at 1 µM in test [4] stood at 5%. The percent proliferation above basal control at 0.1 µM in test [5] worked out at 5%. In test [3], the inhibition worked out at 18%.
With `C[C@]12CC[C@@H]3c4ccc(CCCO)cc4CC[C@H]3[C@@H]1C[C@H](Cc1cccc(C(N)=O)c1)[C@@H]2O`, the percent proliferation above basal control at 0.1 µM in test [1] was determined as 0%. Moreover, the % proliferation above basal control (0% = control) at 1 µM in test [2] was 5%. Besides, the inhibition in test [3] worked out at 20%.
For `CCCN(CC)C(=O)c1ccc2c(c1)CC[C@@H]1[C@@H]2CC[C@]2(C)[C@@H](O)[C@@H](Cc3cccc(C(N)=O)c3)C[C@@H]12`, the percent proliferation above basal control at 1 µM in test [4] was 0%. Further, in test [5], the percent proliferation above basal control at 0.1 µM is 0%. For the same compound, the inhibition in test [3] is 10%.
Turning to `C[C@]12CC[C@@H]3c4ccc(CBr)cc4CC[C@H]3[C@@H]1C[C@H](Cc1cccc(C(N)=O)c1)[C@@H]2O`, the percent proliferation above basal control at 1 µM in test [4] amounted to 0%. The percent proliferation above basal control at 0.1 µM in test [5] worked out at 0%. Also, the inhibition in test [3] was 30%.
Turning to `CCc1ccc2c(c1)CC[C@@H]1[C@@H]2CC[C@]2(C)[C@@H](O)[C@@H](Cc3cccc(C(N)=O)c3)C[C@@H]12`, in test [4], the percent proliferation above basal control at 1 µM was 0%. Moreover, the percent proliferation above basal control at 0.1 µM in test [5] amounted to 0%. Also, the inhibition in test [3] is 6%.
Consider `CN(C)Cc1ccc2c(c1)CC[C@@H]1[C@@H]2CC[C@]2(C)[C@@H](O)[C@@H](Cc3cccc(C(N)=O)c3)C[C@@H]12`, for which the percent proliferation above basal control at 1 µM in test [4] is 0%. For the same compound, the percent proliferation above basal control at 0.1 µM in test [5] stood at 0%. Further, in test [3], the inhibition stood at 19%.
Turning to `CNC(=O)Cc1ccc2c(c1)CC[C@@H]1[C@@H]2CC[C@]2(C)[C@@H](O)[C@@H](Cc3cccc(C(N)=O)c3)C[C@@H]12`, the percent proliferation above basal control at 1 µM in test [4] was determined as 0%. Also, in test [5], the percent proliferation above basal control at 0.1 µM is 0%. Also, in test [3], the inhibition came to 11%.
Consider `C[C@]12CC[C@@H]3c4ccc(B(O)O)cc4CC[C@H]3[C@@H]1C[C@H](Cc1cccc(C(N)=O)c1)[C@@H]2O`, for which the percent proliferation above basal control at 1 µM in test [4] is above 30%. Further, the percent proliferation above basal control at 0.1 µM in test [5] is above 30%. For the same compound, the inhibition in test [3] came out at 36%.
